Experimental data taken from ChEMBL document CHEMBL1649151, “Urinary bactericidal activity of Doripenem versus that of levofloxacin in patients with complicated urinary tract infections or pyelonephritis” (Antimicrob Agents Chemother, 2009).

How the values were obtained:
Escherichia coli [1] = experiment: Antimicrobial activity against Escherichia coli 1780063 B-A isolated from patient with pyelonephritis assessed as >3-log reduction in urinary bacterial titer after 20 hrs; type: functional, Urine
Procedure, shortened: (§1)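 Urine was collected before dosing and on day 3 of i.v. therapy (steady state), in 4-h intervals from infusion start (0–4 to 20–24 h), stored at −80°C and sterile filtered. It was serially diluted twofold (1:0 to 1:131,072) in the patient's drug-free pre-dose urine. Microdilution used an inoculum of 1.0 x 10^6–9.5 x 10^6 CFU/ml, incubated 18 h at 37°C, then subcultured 24 h on blood agar. The endpoint was >99.9% kill, reported as reciprocal titer.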

[2] = test system: Staphylococcus haemolyticus; experiment: Antimicrobial activity against Staphylococcus haemolyticus 1949819 B-M isolated from patient with pyelonephritis assessed as >3-log reduction in urinary bacterial titer after 20 hrs; type: functional, Urine
Enterococcus faecalis [3] = experiment: Antimicrobial activity against Enterococcus faecalis 2215770 B-T isolated from patient with pyelonephritis assessed as >3-log reduction in urinary bacterial titer after 16 hrs; type: functional, Urine; procedure, shortened: as §1
Escherichia coli [4] = experiment: Antimicrobial activity against Escherichia coli 1949826 B-L isolated from patient with pyelonephritis assessed as >3-log reduction in urinary bacterial titer after 16 hrs; type: functional, Urine
Procedure, shortened: (§2)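 Patient urine was collected on day 3 of i.v. therapy (steady state) over 4-h intervals after infusion start, stored at –80°C, and sterile filtered. It was twofold serially diluted (1:0 to 1:131,072) in the patient's own pre-dose drug-free urine, inoculated to 1.0 x 10^6–9.5 x 10^6 CFU/ml, and incubated for 18 h at 37°C. Subcultures were grown on blood agar for 24 h. The UBT is the reciprocal of the highest dilution giving >99.9% kill.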

Escherichia coli [5] = experiment: Antimicrobial activity against Escherichia coli 1780063 B-A isolated from patient with pyelonephritis assessed as >3-log reduction in urinary bacterial titer after 16 hrs; type: functional, Urine; procedure, shortened: as §1
Escherichia coli [6] = experiment: Antimicrobial activity against Escherichia coli 2062717 B-P isolated from patient with pyelonephritis assessed as >3-log reduction in urinary bacterial titer after 12 hrs; type: functional, Urine; procedure, shortened: as §2
Escherichia coli [7] = experiment: Antimicrobial activity against Escherichia coli 1949825 B-K isolated from patient with pyelonephritis assessed as >3-log reduction in urinary bacterial titer after 20 hrs; type: functional, Urine; procedure, shortened: as §2
Escherichia coli [8] = experiment: Antimicrobial activity against Escherichia coli 2062717 B-P isolated from patient with pyelonephritis assessed as >3-log reduction in urinary bacterial titer after 4 hrs; type: functional, Urine
Escherichia coli [9] = experiment: Antimicrobial activity against Escherichia coli 1949826 B-L isolated from patient with pyelonephritis assessed as >3-log reduction in urinary bacterial titer after 4 hrs; type: functional, Urine; procedure, shortened: as §2
Enterococcus faecalis [10] = experiment: Antimicrobial activity against Enterococcus faecalis 2215770 B-T isolated from patient with pyelonephritis assessed as >3-log reduction in urinary bacterial titer after 24 hrs; type: functional, Urine; procedure, shortened: as §1
Escherichia coli [11] = experiment: Antimicrobial activity against Escherichia coli 1949826 B-L isolated from patient with pyelonephritis assessed as >3-log reduction in urinary bacterial titer after 24 hrs; type: functional, Urine; procedure, shortened: as §2
Escherichia coli [12] = experiment: Antimicrobial activity against Escherichia coli 1949825 B-K isolated from patient with pyelonephritis assessed as >3-log reduction in urinary bacterial titer after 24 hrs; type: functional, Urine; procedure, shortened: as §2
Escherichia coli [13] = experiment: Antimicrobial activity against Escherichia coli 1889645 B-I isolated from patient with pyelonephritis assessed as >3-log reduction in urinary bacterial titer after 24 hrs; type: functional, Urine
Procedure, shortened: (§3)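 Urine was collected on day 3 of i.v. therapy (steady state) over 4-h intervals from infusion start (0–4 to 20–24 h), stored at –80°C and sterile filtered. It was serially diluted twofold (1:0 up to 1:131,072) in the patient's own pre-dose drug-free urine. Microdilution used a final inoculum of 1.0 x 10^6 to 9.5 x 10^6 CFU/ml, incubated 18 h at 37°C in air. 10 µl was subcultured onto 5% blood Columbia agar for 24 h at 37°C. The bactericidal endpoint was >99.9% (>3-log) kill, reported as a reciprocal titer.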

Escherichia coli [14] = experiment: Antimicrobial activity against Escherichia coli 1780063 B-A isolated from patient with pyelonephritis assessed as >3-log reduction in urinary bacterial titer after 24 hrs; type: functional, Urine; procedure, shortened: as §1
Escherichia coli [15] = experiment: Antimicrobial activity against Escherichia coli 2297257 B-W isolated from patient with pyelonephritis assessed as >3-log reduction in urinary bacterial titer after 24 hrs; type: functional, Urine
Escherichia coli [16] = experiment: Antimicrobial activity against Escherichia coli 1655646 A-Y isolated from patient with pyelonephritis assessed as >3-log reduction in urinary bacterial titer after 20 hrs; type: functional, Urine; procedure, shortened: as §1
[17] = test system: Staphylococcus epidermidis; experiment: Antimicrobial activity against Staphylococcus epidermidis 2297262-9 B-V isolated from patient with pyelonephritis assessed as >3-log reduction in urinary bacterial titer after 20 hrs; type: functional, Urine
Enterococcus faecalis [18] = experiment: Antimicrobial activity against Enterococcus faecalis 2297262-10 B-V isolated from patient with pyelonephritis assessed as >3-log reduction in urinary bacterial titer after 20 hrs; type: functional, Urine; procedure, shortened: as §1
Escherichia coli [19] = experiment: Antimicrobial activity against Escherichia coli 1889647 B-H isolated from patient with pyelonephritis assessed as >3-log reduction in urinary bacterial titer after 16 hrs; type: functional, Urine; procedure, shortened: as §3
Escherichia coli [20] = experiment: Antimicrobial activity against Escherichia coli 1780064 A-X isolated from patient with pyelonephritis assessed as >3-log reduction in urinary bacterial titer after 16 hrs; type: functional, Urine; procedure, shortened: as §1
Staphylococcus aureus [21] = experiment: Antimicrobial activity against Staphylococcus aureus 2215767-9 B-S isolated from patient with pyelonephritis assessed as >3-log reduction in urinary bacterial titer after 16 hrs; type: functional, Urine
Escherichia coli [22] = experiment: Antimicrobial activity against Escherichia coli 2062716 B-R isolated from patient with pyelonephritis by Etest; type: functional
Enterococcus faecalis [23] = experiment: Antimicrobial activity against Enterococcus faecalis 2215767-10 B-S isolated from patient with pyelonephritis by Etest; type: functional
Enterococcus faecalis [24] = experiment: Antimicrobial activity against Enterococcus faecalis 2297262-10 B-V isolated from patient with pyelonephritis by Etest; type: functional
Escherichia coli [25] = experiment: Antimicrobial activity against Escherichia coli 1780064 A-X isolated from patient with pyelonephritis assessed as >3-log reduction in urinary bacterial titer after 12 hrs; type: functional, Urine; procedure, shortened: as §1
Escherichia coli [26] = experiment: Antimicrobial activity against Escherichia coli 1655646 A-Y isolated from patient with pyelonephritis assessed as >3-log reduction in urinary bacterial titer after 8 hrs; type: functional, Urine; procedure, shortened: as §1
Serratia marcescens = experiment: Antimicrobial activity against Serratia marcescens 2297260 B-U isolated from patient with pyelonephritis assessed as >3-log reduction in urinary bacterial titer after 4 hrs; type: functional, Urine
Staphylococcus aureus [27] = experiment: Antimicrobial activity against Staphylococcus aureus 1889640 A-Z isolated from patient with pyelonephritis assessed as >3-log reduction in urinary bacterial titer after 24 hrs; type: functional, Urine
Pseudomonas aeruginosa [28] = experiment: Antimicrobial activity against Pseudomonas aeruginosa 2062713 B-Q isolated from patient with pyelonephritis assessed as >3-log reduction in urinary bacterial titer after 24 hrs; type: functional, Urine
Pseudomonas aeruginosa [29] = experiment: Antimicrobial activity against Pseudomonas aeruginosa 1821383 B-E isolated from patient with pyelonephritis assessed as >3-log reduction in urinary bacterial titer after 24 hrs; type: functional, Urine
Escherichia coli [30] = experiment: Antimicrobial activity against Escherichia coli 1889647 B-H isolated from patient with pyelonephritis assessed as >3-log reduction in urinary bacterial titer after 24 hrs; type: functional, Urine; procedure, shortened: as §3
Staphylococcus aureus [31] = experiment: Antimicrobial activity against Staphylococcus aureus 2215767-9 B-S isolated from patient with pyelonephritis assessed as >3-log reduction in urinary bacterial titer after 24 hrs; type: functional, Urine
Staphylococcus aureus [32] = experiment: Antimicrobial activity against Staphylococcus aureus 1889640 A-Z isolated from patient with pyelonephritis assessed as >3-log reduction in urinary bacterial titer after 20 hrs; type: functional, Urine
Pseudomonas aeruginosa [33] = experiment: Antimicrobial activity against Pseudomonas aeruginosa 1821383 B-E isolated from patient with pyelonephritis assessed as >3-log reduction in urinary bacterial titer after 20 hrs; type: functional, Urine

Work on C[C@@H](O)[C@H]1C(=O)N2C(C(=O)O)=C(S[C@@H]3CN[C@H](CNS(N)(=O)=O)C3)[C@H](C)[C@H]12 [DORIPENEM] yielded a urinary bactericidal titer (Escherichia coli [1]) of 4096 reciprocal titer, a urinary bactericidal titer [2] of 2048 reciprocal titer and a urinary bactericidal titer (Enterococcus faecalis [3]) of 512 reciprocal titer. For the same molecule, the urinary bactericidal titer (Escherichia coli [4]) was 32800, the urinary bactericidal titer (Escherichia coli [5]) was 1024 reciprocal titer and the urinary bactericidal titer (Escherichia coli [6]) was 1024 reciprocal titer. It also gave a urinary bactericidal titer (Escherichia coli [7]) of 4096 reciprocal titer, a urinary bactericidal titer (Escherichia coli [8]) of 32800 reciprocal titer and a urinary bactericidal titer (Escherichia coli [9]) of 128 reciprocal titer. It also gave a urinary bactericidal titer (Enterococcus faecalis [10]) of 512 reciprocal titer, a urinary bactericidal titer (Escherichia coli [11]) of 16400 reciprocal titer and a urinary bactericidal titer (Escherichia coli [12]) of 256 reciprocal titer. The urinary bactericidal titer (Escherichia coli [13]) was 4096 reciprocal titer, the urinary bactericidal titer (Escherichia coli [14]) was 1024 reciprocal titer and the urinary bactericidal titer (Escherichia coli [15]) was 4096 reciprocal titer.
C[C@H]1COc2c(N3CCN(C)CC3)c(F)cc3c(=O)c(C(=O)O)cn1c23.C[C@H]1COc2c(N3CCN(C)CC3)c(F)cc3c(=O)c(C(=O)O)cn1c23.O [LEVOFLOXACIN] was tested, and the urinary bactericidal titer (Escherichia coli [16]) was 1024 reciprocal titer, the urinary bactericidal titer [17] was 2 reciprocal titer and the Time (Enterococcus faecalis [18]) was 0 h. For the same molecule, the urinary bactericidal titer (Escherichia coli [19]) was 1024 reciprocal titer, the urinary bactericidal titer (Escherichia coli [20]) was 128 reciprocal titer and the urinary bactericidal titer (Staphylococcus aureus [21]) was 0 reciprocal titer. The MIC (Escherichia coli [22]) was 0.032 µg/mL, the MIC (Enterococcus faecalis [23]) was greater than 32 µg/mL and the MIC (Enterococcus faecalis [24]) was greater than 32 µg/mL. The urinary bactericidal titer (Escherichia coli [25]) was 256 reciprocal titer, the urinary bactericidal titer (Escherichia coli [26]) was 2048 reciprocal titer and the urinary bactericidal titer (Serratia marcescens) was 512 reciprocal titer. The urinary bactericidal titer (Staphylococcus aureus [27]) was 64 reciprocal titer, the urinary bactericidal titer (Pseudomonas aeruginosa [28]) was 2 reciprocal titer and the urinary bactericidal titer (Pseudomonas aeruginosa [29]) was 16 reciprocal titer. The urinary bactericidal titer (Escherichia coli [30]) was 256 reciprocal titer, the urinary bactericidal titer (Staphylococcus aureus [31]) was 0 reciprocal titer and the urinary bactericidal titer (Staphylococcus aureus [32]) was 64 reciprocal titer. It also gave a urinary bactericidal titer (Pseudomonas aeruginosa [33]) of 128 reciprocal titer.
